# From ChEMBL document CHEMBL5303300, “EUbOPEN Chemogenomics Library - Multiplex” (2023)
# Several values for one entry are separate records, joined by “and”; a condition that tells them apart may be missing. Equal entries are not always repeated.
# Test system: Fibroblast
# Assay: Multiplex assay against human fibroblast
# Assay type: toxicity, cell-based
# Conditions: number of replicates 2
# Procedure, shortened: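 Compound was added to live cells that had been stained at seeding with Hoechst33342, BioTracker Green Microtubule Cytoskeleton Dye, MitoTracker Red and Annexin V Alexa Fluor 680, and imaging followed on a CQ1 microscope at 37°C and 5% CO2. CellPathfinder machine-learning gating divided cells into Hoechst high-intensity objects or normal cells, normal cells into healthy, pyknosed or fragmented nuclei, and pyknosed cells into mitotic or apoptotic. Tubulin, mitochondrial-mass and membrane-permeability phenotypes are per cents of healthy-nucleus cells.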
# [1] = 12 h, 1 µM, compound concentration 1 uM
# [2] = 12 h, 10 µM, compound concentration 10 uM
# [3] = 24 h, 1 µM, compound concentration 1 uM
# [4] = 24 h, 10 µM, compound concentration 10 uM
# [5] = 48 h, 1 µM, compound concentration 1 uM
# [6] = 48 h, 10 µM, compound concentration 10 uM
smiles,measurement,setting,value
NCC1CCC(CNc2nc(NCc3ccccc3OC(F)(F)F)ncc2[N+](=O)[O-])CC1 (configuration not stated),Population Apoptotic (%),[1],46% and 42%
same,Population Fragmented Nuclei (%),[1],9%
same,Population Healthy Nuclei (%),[1],68% and 62%
same,Population Hoechst High Intensity Objects (%),[1],0%
same,Population Membrane Permeable-Phenotype (%),[1],7% and 9%
same,Population Mitochondria Different-Phenotype (%),[1],1% and 2%
same,Population Mitotic Cells (%),[1],53% and 57%
same,Population Normal (%),[1],100% and 99%
same,Population Pyknosed Nuclei (%),[1],21% and 27%
same,Population Tubulin-Different-Phenotype (%),[1],60% and 45%
same,Total Cell Count,[1],205 and 224
same,Population Apoptotic (%),[2],34% and 27%
same,Population Fragmented Nuclei (%),[2],14% and 23%
same,Population Healthy Nuclei (%),[2],54% and 60%
same,Population Hoechst High Intensity Objects (%),[2],0%
same,Population Membrane Permeable-Phenotype (%),[2],6% and 9%
same,Population Mitochondria Different-Phenotype (%),[2],28% and 18%
same,Population Mitotic Cells (%),[2],65% and 72%
same,Population Normal (%),[2],100%
same,Population Pyknosed Nuclei (%),[2],31% and 16%
same,Population Tubulin-Different-Phenotype (%),[2],84% and 87%
same,Total Cell Count,[2],135 and 286
same,Population Apoptotic (%),[3],64% and 60%
same,Population Fragmented Nuclei (%),[3],10% and 15%
same,Population Healthy Nuclei (%),[3],67% and 62%
same,Population Hoechst High Intensity Objects (%),[3],0% and 1%
same,Population Membrane Permeable-Phenotype (%),[3],0% and 1%
same,Population Mitochondria Different-Phenotype (%),[3],8%
same,Population Mitotic Cells (%),[3],35% and 40%
same,Population Normal (%),[3],100% and 98%
same,Population Pyknosed Nuclei (%),[3],22% and 21%
same,Population Tubulin-Different-Phenotype (%),[3],50% and 37%
same,Total Cell Count,[3],202 and 217
same,Population Apoptotic (%),[4],81% and 62%
same,Population Fragmented Nuclei (%),[4],21% and 22%
same,Population Healthy Nuclei (%),[4],58% and 67%
same,Population Hoechst High Intensity Objects (%),[4],0%
same,Population Membrane Permeable-Phenotype (%),[4],5% and 3%
same,Population Mitochondria Different-Phenotype (%),[4],54% and 59%
same,Population Mitotic Cells (%),[4],18% and 37%
same,Population Normal (%),[4],100%
same,Population Pyknosed Nuclei (%),[4],20% and 9%
same,Population Tubulin-Different-Phenotype (%),[4],93%
same,Total Cell Count,[4],132 and 274
same,Population Apoptotic (%),[5],70% and 72%
same,Population Fragmented Nuclei (%),[5],10% and 13%
same,Population Healthy Nuclei (%),[5],72% and 65%
same,Population Hoechst High Intensity Objects (%),[5],0%
same,Population Membrane Permeable-Phenotype (%),[5],4% and 3%
same,Population Mitochondria Different-Phenotype (%),[5],2% and 4%
same,Population Mitotic Cells (%),[5],29% and 27%
same,Population Normal (%),[5],100%
same,Population Pyknosed Nuclei (%),[5],16% and 20%
same,Population Tubulin-Different-Phenotype (%),[5],38% and 35%
same,Total Cell Count,[5],210 and 217
same,Population Apoptotic (%),[6],90% and 66%
same,Population Fragmented Nuclei (%),[6],28% and 36%
same,Population Healthy Nuclei (%),[6],65% and 58%
same,Population Hoechst High Intensity Objects (%),[6],1% and 0%
same,Population Membrane Permeable-Phenotype (%),[6],0% and 4%
same,Population Mitochondria Different-Phenotype (%),[6],34% and 30%
same,Population Normal (%),[6],98% and 99%
same,Population Pyknosed Nuclei (%),[6],6% and 4%
same,Population Tubulin-Different-Phenotype (%),[6],92% and 91%
same,Total Cell Count,[6],160 and 339
CN(C)[C@H]1CC[C@H](Nc2ncc3ncnc(Nc4ccc(F)c(Cl)c4)c3n2)CC1,Population Apoptotic (%),[1],68% and 45%
same,Population Fragmented Nuclei (%),[1],26% and 29%
same,Population Healthy Nuclei (%),[1],54% and 50%
same,Population Hoechst High Intensity Objects (%),[1],1% and 0%
same,Population Membrane Permeable-Phenotype (%),[1],4% and 9%
same,Population Mitochondria Different-Phenotype (%),[1],1%
same,Population Mitotic Cells (%),[1],31% and 55%
same,Population Normal (%),[1],98% and 99%
same,Population Pyknosed Nuclei (%),[1],18% and 19%
same,Population Tubulin-Different-Phenotype (%),[1],16% and 11%
same,Total Cell Count,[1],309 and 205
same,Population Apoptotic (%),[2],31% and 27%
same,Population Fragmented Nuclei (%),[2],30% and 24%
same,Population Healthy Nuclei (%),[2],45% and 51%
same,Population Hoechst High Intensity Objects (%),[2],18% and 10%
same,Population Membrane Permeable-Phenotype (%),[2],2% and 3%
same,Population Mitochondria Different-Phenotype (%),[2],0%
same,Population Mitotic Cells (%),[2],68% and 72%
same,Population Normal (%),[2],81% and 89%
same,Population Pyknosed Nuclei (%),[2],24% and 23%
same,Population Tubulin-Different-Phenotype (%),[2],4% and 3%
same,Total Cell Count,[2],681 and 574
same,Population Apoptotic (%),[3],54% and 67%
same,Population Fragmented Nuclei (%),[3],28% and 20%
same,Population Healthy Nuclei (%),[3],48% and 63%
same,Population Hoechst High Intensity Objects (%),[3],0%
same,Population Membrane Permeable-Phenotype (%),[3],3% and 6%
same,Population Mitochondria Different-Phenotype (%),[3],1% and 2%
same,Population Mitotic Cells (%),[3],45% and 32%
same,Population Normal (%),[3],100% and 99%
same,Population Pyknosed Nuclei (%),[3],23% and 16%
same,Population Tubulin-Different-Phenotype (%),[3],11% and 13%
same,Total Cell Count,[3],208 and 288
same,Population Apoptotic (%),[4],18% and 27%
same,Population Fragmented Nuclei (%),[4],27% and 28%
same,Population Healthy Nuclei (%),[4],44% and 47%
same,Population Hoechst High Intensity Objects (%),[4],19% and 27%
same,Population Membrane Permeable-Phenotype (%),[4],6% and 3%
same,Population Mitochondria Different-Phenotype (%),[4],0% and 1%
same,Population Mitotic Cells (%),[4],81% and 72%
same,Population Normal (%),[4],80% and 72%
same,Population Pyknosed Nuclei (%),[4],27% and 24%
same,Population Tubulin-Different-Phenotype (%),[4],5% and 4%
same,Total Cell Count,[4],464 and 636
same,Population Apoptotic (%),[5],68% and 56%
same,Population Fragmented Nuclei (%),[5],22% and 32%
same,Population Healthy Nuclei (%),[5],61% and 50%
same,Population Hoechst High Intensity Objects (%),[5],2% and 0%
same,Population Membrane Permeable-Phenotype (%),[5],7% and 9%
same,Population Mitochondria Different-Phenotype (%),[5],0%
same,Population Mitotic Cells (%),[5],31% and 43%
same,Population Normal (%),[5],97% and 99%
same,Population Pyknosed Nuclei (%),[5],15% and 17%
same,Population Tubulin-Different-Phenotype (%),[5],10% and 6%
same,Total Cell Count,[5],264 and 218
same,Population Apoptotic (%),[6],20% and 21%
same,Population Fragmented Nuclei (%),[6],31% and 34%
same,Population Healthy Nuclei (%),[6],38% and 37%
same,Population Hoechst High Intensity Objects (%),[6],22% and 26%
same,Population Membrane Permeable-Phenotype (%),[6],5% and 1%
same,Population Mitochondria Different-Phenotype (%),[6],0%
same,Population Mitotic Cells (%),[6],79% and 78%
same,Population Normal (%),[6],77% and 73%
same,Population Pyknosed Nuclei (%),[6],30% and 27%
same,Population Tubulin-Different-Phenotype (%),[6],5% and 2%
same,Total Cell Count,[6],527 and 613
CC(C)S(=O)(=O)c1ccccc1Nc1nc(N[C@@H]2CCCN(CCCCCCCNC(=O)COc3cccc4c3C(=O)N(C3CCC(=O)N(C)C3=O)C4=O)C2)ncc1Cl (some centres not stated),Population Apoptotic (%),[1],58% and 50%
same,Population Fragmented Nuclei (%),[1],7% and 16%
same,Population Healthy Nuclei (%),[1],50% and 56%
same,Population Hoechst High Intensity Objects (%),[1],0% and 1%
same,Population Membrane Permeable-Phenotype (%),[1],10% and 9%
same,Population Mitochondria Different-Phenotype (%),[1],5% and 6%
same,Population Mitotic Cells (%),[1],41% and 49%
same,Population Normal (%),[1],100% and 98%
same,Population Pyknosed Nuclei (%),[1],42% and 27%
same,Population Tubulin-Different-Phenotype (%),[1],58% and 39%
same,Total Cell Count,[1],178 and 249
same,Population Apoptotic (%),[2],63% and 51%
same,Population Fragmented Nuclei (%),[2],9% and 14%
same,Population Healthy Nuclei (%),[2],42% and 36%
same,Population Hoechst High Intensity Objects (%),[2],0%
same,Population Membrane Permeable-Phenotype (%),[2],33% and 29%
same,Population Mitochondria Different-Phenotype (%),[2],24% and 26%
same,Population Mitotic Cells (%),[2],36% and 49%
same,Population Normal (%),[2],100% and 99%
same,Population Pyknosed Nuclei (%),[2],47% and 48%
same,Population Tubulin-Different-Phenotype (%),[2],24% and 17%
same,Total Cell Count,[2],191 and 207
same,Population Apoptotic (%),[3],81% and 86%
same,Population Fragmented Nuclei (%),[3],16% and 21%
same,Population Healthy Nuclei (%),[3],39% and 36%
same,Population Hoechst High Intensity Objects (%),[3],0%
same,Population Membrane Permeable-Phenotype (%),[3],13% and 8%
same,Population Mitochondria Different-Phenotype (%),[3],6% and 5%
same,Population Mitotic Cells (%),[3],18% and 14%
same,Population Normal (%),[3],99% and 100%
same,Population Pyknosed Nuclei (%),[3],43% and 42%
same,Population Tubulin-Different-Phenotype (%),[3],25% and 18%
same,Total Cell Count,[3],189 and 238
same,Population Apoptotic (%),[4],76% and 74%
same,Population Fragmented Nuclei (%),[4],15% and 16%
same,Population Healthy Nuclei (%),[4],37% and 28%
same,Population Hoechst High Intensity Objects (%),[4],0%
same,Population Membrane Permeable-Phenotype (%),[4],20% and 9%
same,Population Mitochondria Different-Phenotype (%),[4],52% and 73%
same,Population Mitotic Cells (%),[4],23% and 25%
same,Population Normal (%),[4],99%
same,Population Pyknosed Nuclei (%),[4],47% and 55%
same,Population Tubulin-Different-Phenotype (%),[4],50% and 36%
same,Total Cell Count,[4],193 and 186
same,Population Apoptotic (%),[5],86% and 96%
same,Population Fragmented Nuclei (%),[5],15% and 24%
same,Population Healthy Nuclei (%),[5],46% and 36%
same,Population Hoechst High Intensity Objects (%),[5],0% and 1%
same,Population Membrane Permeable-Phenotype (%),[5],19% and 21%
same,Population Mitochondria Different-Phenotype (%),[5],4% and 6%
same,Population Mitotic Cells (%),[5],13% and 3%
same,Population Normal (%),[5],100% and 98%
same,Population Pyknosed Nuclei (%),[5],38%
same,Population Tubulin-Different-Phenotype (%),[5],24% and 27%
same,Total Cell Count,[5],178 and 207
same,Population Apoptotic (%),[6],85% and 88%
same,Population Fragmented Nuclei (%),[6],14% and 22%
same,Population Healthy Nuclei (%),[6],35% and 28%
same,Population Hoechst High Intensity Objects (%),[6],1%
same,Population Membrane Permeable-Phenotype (%),[6],7% and 16%
same,Population Mitochondria Different-Phenotype (%),[6],37% and 27%
same,Population Mitotic Cells (%),[6],14% and 11%
same,Population Normal (%),[6],98%
same,Population Pyknosed Nuclei (%),[6],50% and 49%
same,Population Tubulin-Different-Phenotype (%),[6],70% and 53%
same,Total Cell Count,[6],184 and 191
